# Measurements as given in the M2OR odorant receptor database.
# Test system: T1, O5AN1
# T1 sequence (whole entry): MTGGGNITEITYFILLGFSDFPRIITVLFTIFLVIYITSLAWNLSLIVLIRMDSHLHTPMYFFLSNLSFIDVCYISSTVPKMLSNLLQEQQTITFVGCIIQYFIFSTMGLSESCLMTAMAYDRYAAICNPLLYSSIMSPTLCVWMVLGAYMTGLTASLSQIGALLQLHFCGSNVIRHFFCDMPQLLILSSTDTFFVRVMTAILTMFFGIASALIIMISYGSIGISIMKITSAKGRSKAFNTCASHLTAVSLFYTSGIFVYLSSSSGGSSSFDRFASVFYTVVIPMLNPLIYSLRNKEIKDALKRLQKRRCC
# Settings: stereoisomer not certain
# Procedure, shortened: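 Values were gathered from published papers (main text and supplementary material), with extra details requested from the original authors when needed, and checked for typos and inconsistencies. Each receptor–molecule pair is called responsive (active) if the original authors judged the measured signal statistically different from baseline, and non-responsive (inactive) otherwise. Assay methods varied by source, often transient mammalian cell-line luciferase assays. Recorded details include cell line, G-protein, co-transfected protein and tags.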
smiles,measurement,value
CC1CC=CCCCCCCCCCC(=O)C1 (stereo unspecified),odorant receptor agonist call,active
